According to ChEMBL document CHEMBL5032538, “Studies on the Importance of the 7α-, and 12α- hydroxyl groups of N-Aryl-3α,7α,12α-trihydroxy-5β-cholan-24-amides on their Antigermination Activity Against a Hypervirulent Strain of Clostridioides (Clostridium) difficile” (Bioorg Med Chem, 2021):

These compounds were tested against Clostridioides difficile (assay: Inhibition of Taurocholate-induced spore germination in Clostridioides difficile UK1 at […] by spectrophotometric method).
Type: functional
With `C[C@H](CCC(=O)O)[C@H]1CC[C@H]2[C@@H]3[C@@H](O)C[C@@H]4C[C@H](O)CC[C@]4(C)[C@H]3CC[C@]12C` [URSODIOL] the Ki was 213 µM.
`C[C@H](CCC(=O)O)[C@H]1CC[C@H]2[C@@H]3CC[C@@H]4C[C@H](O)CC[C@]4(C)[C@H]3CC[C@]12C` [LITHOCHOLIC ACID] was tested, and the Ki was 104 µM.
For `C[C@H](CCC(=O)O)[C@H]1CC[C@H]2[C@@H]3[C@H](O)C[C@@H]4C[C@H](O)CC[C@]4(C)[C@H]3CC[C@]12C` [CHENODIOL], the Ki was 378 µM.

These compounds were tested on Clostridioides difficile (assay: Inhibition of Taurocholate-induced spore germination in Clostridioides difficile R20291 assessed as remaining germination activity at 125 uM in the presence of glycine measured every minute for 2 hrs relative to control).
Type: functional
Summary of the method: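 Spores purified on a HistoDenz gradient, heat-activated at 68°C for 30 min, washed, then diluted to OD580 1.0 in 100 mM sodium phosphate pH 6.0 with 5 mg/ml sodium bicarbonate. Compound at 125 μM final, in triplicate, with 6 mM taurocholate and 12 mM glycine. OD580 read every minute for 2 h and normalized to time zero. Percent germination given with standard deviation.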
For `C[C@H](CCC(=O)Nc1ccccc1)[C@H]1CC[C@H]2[C@@H]3CC[C@@H]4C[C@H](O)CC[C@]4(C)[C@H]3CC[C@]12C`, the Activity was 100%.
With `C[C@H](CCC(=O)Nc1ccccc1)[C@H]1CC[C@H]2[C@@H]3[C@@H](O)C[C@@H]4C[C@H](O)CC[C@]4(C)[C@H]3CC[C@]12C` the Activity was 57%.
`COc1ccccc1NC(=O)CC[C@@H](C)[C@H]1CC[C@H]2[C@@H]3CC[C@@H]4C[C@H](O)CC[C@]4(C)[C@H]3C[C@H](O)[C@]12C` gave an Activity of 0.4%.
In the case of `COc1ccccc1NC(=O)CC[C@@H](C)[C@H]1CC[C@H]2[C@@H]3CC[C@@H]4C[C@H](O)CC[C@]4(C)[C@H]3CC[C@]12C`, the Activity is reported as 100%.
Compound `C[C@H](CCC(=O)Nc1cccc(F)c1)[C@H]1CC[C@H]2[C@@H]3[C@H](O)C[C@@H]4C[C@H](O)CC[C@]4(C)[C@H]3CC[C@]12C` has an Activity of 100%.
For `C[C@H](CCC(=O)Nc1cccc(F)c1)[C@H]1CC[C@H]2[C@@H]3[C@@H](O)C[C@@H]4C[C@H](O)CC[C@]4(C)[C@H]3CC[C@]12C`, the Activity was 100%.
`Cc1ccc(F)cc1NC(=O)CC[C@@H](C)[C@H]1CC[C@H]2[C@@H]3[C@H](O)C[C@@H]4C[C@H](O)CC[C@]4(C)[C@H]3CC[C@]12C` showed an Activity of 66%.
Work on `Cc1ccc(F)cc1NC(=O)CC[C@@H](C)[C@H]1CC[C@H]2[C@@H]3[C@@H](O)C[C@@H]4C[C@H](O)CC[C@]4(C)[C@H]3CC[C@]12C` yielded an Activity of 100%.
For `Cc1ccc(F)cc1NC(=O)CC[C@@H](C)[C@H]1CC[C@H]2[C@@H]3CC[C@@H]4C[C@H](O)CC[C@]4(C)[C@H]3C[C@H](O)[C@]12C`, the Activity was 65%.
In the case of `C[C@H](CCC(=O)Nc1cccc(F)c1)[C@H]1CC[C@H]2[C@@H]3CC[C@@H]4C[C@H](O)CC[C@]4(C)[C@H]3CC[C@]12C`, the Activity is reported as 100%.
Compound `Cc1ccc(F)cc1NC(=O)CC[C@@H](C)[C@H]1CC[C@H]2[C@@H]3CC[C@@H]4C[C@H](O)CC[C@]4(C)[C@H]3CC[C@]12C` has an Activity of 100%.
With `COc1ccccc1NC(=O)CC[C@@H](C)[C@H]1CC[C@H]2[C@@H]3[C@@H](O)C[C@@H]4C[C@H](O)CC[C@]4(C)[C@H]3CC[C@]12C` the Activity was 100%.
With `C[C@H](CCC(=O)Nc1ccccc1)[C@H]1CC[C@H]2[C@@H]3CC[C@@H]4C[C@H](O)CC[C@]4(C)[C@H]3C[C@H](O)[C@]12C` the Activity was 3%.
Compound `C[C@H](CCC(=O)Nc1cccc(F)c1)[C@H]1CC[C@H]2[C@@H]3CC[C@@H]4C[C@H](O)CC[C@]4(C)[C@H]3C[C@H](O)[C@]12C` has an Activity of 59%.
`C[C@H](CCC(=O)Nc1ccccc1)[C@H]1CC[C@H]2[C@@H]3[C@H](O)C[C@@H]4C[C@H](O)CC[C@]4(C)[C@H]3CC[C@]12C` gave an Activity of 14%.
`COc1ccccc1NC(=O)CC[C@@H](C)[C@H]1CC[C@H]2[C@@H]3[C@H](O)C[C@@H]4C[C@H](O)CC[C@]4(C)[C@H]3CC[C@]12C` was tested, and the Activity was 31%.

Each compound was assayed against Clostridioides difficile (assay: Inhibition of Taurocholate-induced spore germination in Clostridioides difficile 630 in presence of glycine measured every minute for 90 mins).
Type: functional
`C[C@H](CCC(=O)Nc1cccc(S(=O)(=O)O)c1)[C@H]1CC[C@H]2[C@@H]3[C@H](O)C[C@@H]4C[C@H](O)CC[C@]4(C)[C@H]3C[C@H](O)[C@]12C` showed a Ki of 50 µM.

What follows are compounds tested on Clostridioides difficile (assay: Inhibition of Taurocholate-induced spore germination in Clostridioides difficile R20291 in the presence of glycine measured every minute for 2 hrs).
Type: functional
Summary of the method: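 HistoDenz-purified spores were heat-activated at 68°C for 30 min and set to OD580 1.0 in 100 mM sodium phosphate pH 6.0 with 5 mg/ml bicarbonate. They were incubated with varied analog concentrations plus 6 mM taurocholate and 12 mM glycine. OD580 was read each minute for 2 h and normalized to t0. IC50 came from extent of germination plotted against log concentration.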
`COc1ccccc1NC(=O)CC[C@@H](C)[C@H]1CC[C@H]2[C@@H]3CC[C@@H]4C[C@H](O)CC[C@]4(C)[C@H]3C[C@H](O)[C@]12C` gave an IC50 of 2.4 µM.
In the case of `C[C@H](CCC(=O)Nc1ccccc1)[C@H]1CC[C@H]2[C@@H]3CC[C@@H]4C[C@H](O)CC[C@]4(C)[C@H]3C[C@H](O)[C@]12C`, the IC50 is reported as 1.3 µM.
For `C[C@H](CCC(=O)Nc1ccccc1)[C@H]1CC[C@H]2[C@@H]3[C@H](O)C[C@@H]4C[C@H](O)CC[C@]4(C)[C@H]3CC[C@]12C`, the IC50 was 4 µM.
`COc1ccccc1NC(=O)CC[C@@H](C)[C@H]1CC[C@H]2[C@@H]3[C@H](O)C[C@@H]4C[C@H](O)CC[C@]4(C)[C@H]3CC[C@]12C` showed an IC50 of 6 µM.
